Results as given in ChEMBL document CHEMBL4411336, “2-Aminothiazole Derivatives as Selective Allosteric Modulators of the Protein Kinase CK2. 2. Structure-Based Optimization and Investigation of Effects Specific to the Allosteric Mode of Action” (J Med Chem, 2019).
Values belong to the compound of their own block, whether it stands above or below them. Calls of active or inactive are those of the source. The rule behind the calls is not given here.

Legend:
[1] = biological target: T1, Casein kinase II subunit alpha (Homo sapiens, UniProt P68400); test: Inhibition of recombinant human GST-tagged CK2alpha in presence of ATP by radiometric kinase assay
Target sequence in this assay (P68400 whole entry): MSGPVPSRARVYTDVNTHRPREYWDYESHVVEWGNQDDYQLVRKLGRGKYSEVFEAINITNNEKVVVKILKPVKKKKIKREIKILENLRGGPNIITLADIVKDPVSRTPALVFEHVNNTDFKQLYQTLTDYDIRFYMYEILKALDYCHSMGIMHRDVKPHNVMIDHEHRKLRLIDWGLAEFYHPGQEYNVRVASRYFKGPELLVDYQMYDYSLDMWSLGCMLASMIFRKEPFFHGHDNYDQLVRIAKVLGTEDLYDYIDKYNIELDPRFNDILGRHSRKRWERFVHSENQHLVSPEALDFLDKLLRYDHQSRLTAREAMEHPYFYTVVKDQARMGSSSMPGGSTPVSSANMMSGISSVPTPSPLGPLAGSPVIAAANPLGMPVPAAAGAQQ

786-0 [2] = test: Growth inhibition of human 786-0 cells at 25 uM after 24 hrs by MTT assay relative to control; format: functional; details: 786-0, 24 h, read-out: GI
786-0 [3] = test: Growth inhibition of human 786-0 cells after 24 hrs by MTT assay; format: functional; details: 786-0, 24 h
Procedure, shortened: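 786-O grown in RPMI 1640 with 10% FCS, pen/strep, 37 °C, 5% CO2; assays in medium with 0.1% or 0.5% serum. Cells seeded at 1 × 10^4/well, next day given fresh medium with inhibitor at various concentrations, DMSO (0.25%) control, 24 h. MTT 2 h at 37 °C, SDS/HCl solubilization 4 h, absorbance 570 nm. GI50 by linear interpolation on log[c] scale; at least two independent experiments.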

[4] = biological target: T1, Casein kinase II subunit alpha; details: HeLa, 40 uM
Target sequence in this assay (P68400 whole entry, looked up): as the sequence (P68400 whole entry) above

[5] = biological target: Activin receptor type-1 (Homo sapiens) (UniProt Q04771); test: Inhibition of recombinant human catalytic GST-tagged ACVR1 expressed in baculovirus expression system assessed as reduction in enzyme activity at 5 uM in presence of ATP relative to control
Activin receptor type-1 (Homo sapiens), sequence (Q04771 whole entry, canonical isoform): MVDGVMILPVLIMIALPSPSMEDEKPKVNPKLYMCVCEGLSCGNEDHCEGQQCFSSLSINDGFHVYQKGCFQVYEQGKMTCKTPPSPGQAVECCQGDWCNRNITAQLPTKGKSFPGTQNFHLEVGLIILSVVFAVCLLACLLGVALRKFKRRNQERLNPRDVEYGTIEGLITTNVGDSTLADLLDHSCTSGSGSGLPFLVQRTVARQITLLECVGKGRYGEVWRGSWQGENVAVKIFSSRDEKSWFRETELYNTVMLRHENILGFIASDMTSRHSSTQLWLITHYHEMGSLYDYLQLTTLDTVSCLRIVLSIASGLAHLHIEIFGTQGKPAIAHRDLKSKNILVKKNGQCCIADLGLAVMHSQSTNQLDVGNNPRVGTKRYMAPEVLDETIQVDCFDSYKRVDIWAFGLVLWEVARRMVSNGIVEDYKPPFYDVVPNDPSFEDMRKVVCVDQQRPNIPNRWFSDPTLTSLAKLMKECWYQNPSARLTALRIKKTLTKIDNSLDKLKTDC

[6] = biological target: Casein kinase I isoform gamma-1 (Homo sapiens) (UniProt Q9HCP0); test: Inhibition of recombinant full length human GST-tagged CK1gamma1 expressed in baculovirus expression system assessed as reduction in enzyme activity at 5 uM in presence of ATP relative to control
Casein kinase I isoform gamma-1 (Homo sapiens), sequence (Q9HCP0 whole entry, looked up, canonical isoform): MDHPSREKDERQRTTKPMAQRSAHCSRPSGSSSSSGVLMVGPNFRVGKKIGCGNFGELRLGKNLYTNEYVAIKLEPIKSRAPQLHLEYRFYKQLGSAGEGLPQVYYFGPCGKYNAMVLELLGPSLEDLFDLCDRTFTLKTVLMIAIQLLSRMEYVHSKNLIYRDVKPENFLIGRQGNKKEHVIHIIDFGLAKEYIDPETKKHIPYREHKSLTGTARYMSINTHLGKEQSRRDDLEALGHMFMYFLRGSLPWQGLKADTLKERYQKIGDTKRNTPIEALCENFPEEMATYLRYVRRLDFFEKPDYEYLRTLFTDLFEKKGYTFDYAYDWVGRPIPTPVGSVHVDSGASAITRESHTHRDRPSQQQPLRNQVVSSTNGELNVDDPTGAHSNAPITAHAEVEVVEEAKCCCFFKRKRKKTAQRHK

[7] = biological target: Glycogen synthase kinase-3 beta (Homo sapiens) (UniProt P49841); test: Inhibition of recombinant full length human His-tagged GSK3beta expressed in baculovirus expression system assessed as reduction in enzyme activity at 5 uM in presence of ATP relative to control
Glycogen synthase kinase-3 beta (Homo sapiens), sequence (P49841 whole entry, looked up): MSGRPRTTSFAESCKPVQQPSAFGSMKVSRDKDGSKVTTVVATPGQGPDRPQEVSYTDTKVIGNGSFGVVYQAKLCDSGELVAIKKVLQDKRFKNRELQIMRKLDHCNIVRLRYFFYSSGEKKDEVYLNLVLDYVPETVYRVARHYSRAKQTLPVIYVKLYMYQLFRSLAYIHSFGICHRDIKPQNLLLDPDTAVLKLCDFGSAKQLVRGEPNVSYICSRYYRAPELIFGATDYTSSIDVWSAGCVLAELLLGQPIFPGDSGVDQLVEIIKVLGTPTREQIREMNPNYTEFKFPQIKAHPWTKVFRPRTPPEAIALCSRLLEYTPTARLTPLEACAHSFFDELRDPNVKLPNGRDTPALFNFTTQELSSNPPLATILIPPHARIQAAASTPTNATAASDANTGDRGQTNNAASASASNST

Homo sapiens = organism: Homo sapiens; test: Inhibition of human PI3K assessed as reduction in enzyme activity at 5 uM in presence of ATP relative to control
[8] = biological target: Serine/threonine-protein kinase pim-1 (Homo sapiens) (UniProt P11309); test: Inhibition of recombinant full length human His-tagged PIM1 expressed in baculovirus expression system assessed as reduction in enzyme activity at 5 uM in presence of ATP relative to control
Serine/threonine-protein kinase pim-1 (Homo sapiens), sequence (P11309 whole entry, looked up): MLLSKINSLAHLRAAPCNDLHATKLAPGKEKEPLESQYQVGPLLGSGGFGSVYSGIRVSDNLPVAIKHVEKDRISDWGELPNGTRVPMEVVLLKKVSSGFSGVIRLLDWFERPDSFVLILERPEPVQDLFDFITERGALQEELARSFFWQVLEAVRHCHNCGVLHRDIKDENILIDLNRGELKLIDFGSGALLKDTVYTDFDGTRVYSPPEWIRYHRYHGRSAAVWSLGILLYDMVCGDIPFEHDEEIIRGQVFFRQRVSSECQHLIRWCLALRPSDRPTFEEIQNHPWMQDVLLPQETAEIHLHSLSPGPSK

[9] = biological target: Aurora kinase B (Homo sapiens) (UniProt Q96GD4); test: Inhibition of recombinant full length human His-tagged AURKB expressed in baculovirus expression system assessed as reduction in enzyme activity at 5 uM in presence of ATP relative to control
[10] = biological target: Receptor tyrosine-protein kinase erbB-2 (Homo sapiens) (UniProt P04626); test: Inhibition of human His-tagged ERBB2 expressed in baculovirus expression system assessed as reduction in enzyme activity at 5 uM in presence of ATP relative to control; set-up: scale not given: the % may be the effect or the level left
[11] = biological target: Dual specificity protein kinase CLK4 (Homo sapiens) (UniProt Q9HAZ1); test: Inhibition of recombinant full length human GST-tagged CLK4 expressed in baculovirus expression system assessed as reduction in enzyme activity at 5 uM in presence of ATP relative to control
[12] = Growth inhibition of human RPTEC cells after 24 hrs by MTT assay; format: cell-based
[13] = Growth inhibition of human MCF10A cells after 24 hrs by MTT assay; format: cell-based, MCF-10A
NCI-H1299 = test: Growth inhibition of human H1299 cells after 24 hrs by MTT assay; format: functional; details: NCI-H1299, 24 h
PC-3 = test: Growth inhibition of human PC3 cells after 24 hrs by MTT assay; format: functional; details: PC-3, 24 h
DU-145 = test: Growth inhibition of human DU145 cells after 24 hrs by MTT assay; format: functional; details: DU-145, 24 h
U138-MG = test: Growth inhibition of human U138MG cells after 24 hrs by MTT assay; format: functional
[14] = biological target: Serine/threonine-protein kinase pim-1 (Homo sapiens) (UniProt P11309); test: Inhibition of human PIM1 assessed as reduction in enzyme activity at 5 uM in presence of ATP relative to control; set-up: scale not given: the % may be the effect or the level left
[15] = biological target: Epidermal growth factor receptor (Homo sapiens) (UniProt P00533); test: Inhibition of human EGFR assessed as reduction in enzyme activity at 5 uM in presence of ATP relative to control; set-up: scale not given: the % may be the effect or the level left
Epidermal growth factor receptor (Homo sapiens), sequence (P00533 whole entry): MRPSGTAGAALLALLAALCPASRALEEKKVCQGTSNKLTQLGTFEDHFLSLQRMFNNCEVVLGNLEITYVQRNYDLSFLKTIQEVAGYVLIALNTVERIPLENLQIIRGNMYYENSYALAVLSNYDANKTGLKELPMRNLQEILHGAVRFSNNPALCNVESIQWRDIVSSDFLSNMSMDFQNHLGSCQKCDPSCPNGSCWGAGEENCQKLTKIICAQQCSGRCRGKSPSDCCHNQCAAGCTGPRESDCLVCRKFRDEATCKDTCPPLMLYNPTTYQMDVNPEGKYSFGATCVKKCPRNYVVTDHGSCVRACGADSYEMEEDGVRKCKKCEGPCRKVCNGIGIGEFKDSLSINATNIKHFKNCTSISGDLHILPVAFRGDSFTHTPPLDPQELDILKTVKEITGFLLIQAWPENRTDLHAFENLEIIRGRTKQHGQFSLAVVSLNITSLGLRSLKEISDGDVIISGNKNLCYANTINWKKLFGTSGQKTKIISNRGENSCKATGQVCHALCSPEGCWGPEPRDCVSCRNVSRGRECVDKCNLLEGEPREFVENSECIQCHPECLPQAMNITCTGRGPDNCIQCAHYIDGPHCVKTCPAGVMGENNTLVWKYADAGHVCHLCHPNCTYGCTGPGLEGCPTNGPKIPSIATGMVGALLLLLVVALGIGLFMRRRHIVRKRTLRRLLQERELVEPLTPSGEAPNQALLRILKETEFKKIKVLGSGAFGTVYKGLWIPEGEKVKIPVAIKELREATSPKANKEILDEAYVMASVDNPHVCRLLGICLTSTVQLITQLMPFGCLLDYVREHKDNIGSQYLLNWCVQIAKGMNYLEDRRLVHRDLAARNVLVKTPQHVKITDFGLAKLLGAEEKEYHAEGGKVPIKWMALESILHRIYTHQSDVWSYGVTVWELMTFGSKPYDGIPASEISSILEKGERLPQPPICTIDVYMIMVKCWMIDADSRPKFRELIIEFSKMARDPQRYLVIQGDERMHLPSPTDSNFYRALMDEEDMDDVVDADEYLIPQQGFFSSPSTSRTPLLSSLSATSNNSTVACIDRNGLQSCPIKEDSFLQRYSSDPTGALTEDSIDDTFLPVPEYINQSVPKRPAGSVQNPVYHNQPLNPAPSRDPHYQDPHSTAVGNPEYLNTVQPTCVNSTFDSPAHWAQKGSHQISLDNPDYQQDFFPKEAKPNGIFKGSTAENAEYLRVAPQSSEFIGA

[16] = biological target: Dual specificity protein kinase CLK2 (Homo sapiens) (UniProt P49760); details: 5 uM
[17] = biological target: Tyrosine-protein kinase ABL1 (Homo sapiens) (UniProt P00519); details: 5 uM
Tyrosine-protein kinase ABL1 (Homo sapiens), sequence (P00519 whole entry): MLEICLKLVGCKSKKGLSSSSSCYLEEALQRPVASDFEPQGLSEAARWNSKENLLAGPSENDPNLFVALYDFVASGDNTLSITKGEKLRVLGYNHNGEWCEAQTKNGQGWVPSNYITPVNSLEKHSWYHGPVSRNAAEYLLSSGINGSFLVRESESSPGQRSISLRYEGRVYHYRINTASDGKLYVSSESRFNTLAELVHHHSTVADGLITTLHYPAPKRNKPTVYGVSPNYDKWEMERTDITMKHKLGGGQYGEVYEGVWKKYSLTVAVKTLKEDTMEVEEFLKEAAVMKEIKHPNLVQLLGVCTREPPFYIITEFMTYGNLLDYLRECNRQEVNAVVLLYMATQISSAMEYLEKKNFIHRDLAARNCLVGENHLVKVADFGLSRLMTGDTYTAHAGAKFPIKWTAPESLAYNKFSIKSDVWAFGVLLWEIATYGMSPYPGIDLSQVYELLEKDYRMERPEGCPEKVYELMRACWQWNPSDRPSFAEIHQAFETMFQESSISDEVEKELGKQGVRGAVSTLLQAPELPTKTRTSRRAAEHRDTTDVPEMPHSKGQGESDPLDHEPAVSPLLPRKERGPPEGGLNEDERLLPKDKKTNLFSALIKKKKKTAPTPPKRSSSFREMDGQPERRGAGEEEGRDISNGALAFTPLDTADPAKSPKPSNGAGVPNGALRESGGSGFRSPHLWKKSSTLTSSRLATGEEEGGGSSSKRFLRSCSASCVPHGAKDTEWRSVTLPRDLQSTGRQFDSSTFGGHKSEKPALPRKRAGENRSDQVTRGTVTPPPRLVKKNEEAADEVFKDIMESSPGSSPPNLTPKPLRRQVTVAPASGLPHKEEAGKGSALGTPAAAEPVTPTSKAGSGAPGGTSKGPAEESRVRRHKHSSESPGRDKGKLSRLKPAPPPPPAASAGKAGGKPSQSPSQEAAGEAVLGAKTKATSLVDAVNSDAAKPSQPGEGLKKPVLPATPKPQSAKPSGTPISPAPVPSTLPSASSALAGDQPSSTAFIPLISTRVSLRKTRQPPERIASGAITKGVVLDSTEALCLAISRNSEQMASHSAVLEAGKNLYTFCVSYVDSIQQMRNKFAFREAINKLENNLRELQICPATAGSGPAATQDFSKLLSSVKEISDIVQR

[18] = biological target: Serine/threonine-protein kinase Chk2 (Homo sapiens) (UniProt O96017); details: 5 uM
Serine/threonine-protein kinase Chk2 (Homo sapiens), sequence (O96017 whole entry): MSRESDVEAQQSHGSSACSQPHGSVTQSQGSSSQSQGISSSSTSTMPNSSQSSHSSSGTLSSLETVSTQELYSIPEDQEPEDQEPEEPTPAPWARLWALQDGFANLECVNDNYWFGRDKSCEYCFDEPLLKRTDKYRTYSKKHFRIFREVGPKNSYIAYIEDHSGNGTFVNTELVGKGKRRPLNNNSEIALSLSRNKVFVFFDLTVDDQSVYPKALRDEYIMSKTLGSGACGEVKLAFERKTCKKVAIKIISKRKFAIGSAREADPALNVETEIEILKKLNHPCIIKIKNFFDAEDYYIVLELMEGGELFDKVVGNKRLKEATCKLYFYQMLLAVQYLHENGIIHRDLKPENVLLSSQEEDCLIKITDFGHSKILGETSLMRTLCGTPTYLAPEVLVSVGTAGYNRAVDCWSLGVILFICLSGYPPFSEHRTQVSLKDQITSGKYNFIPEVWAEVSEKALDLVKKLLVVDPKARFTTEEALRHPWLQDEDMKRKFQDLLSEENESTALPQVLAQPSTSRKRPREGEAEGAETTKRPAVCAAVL

[19] = biological target: Dual specificity protein kinase CLK1 (Homo sapiens) (UniProt P49759); details: 5 uM
[20] = biological target: Cyclin-dependent kinase 1/cyclin B1 (Homo sapiens) (UniProt P06493+P14635); details: 5 uM
786-0 [21] = test: cells; details: Homo sapiens, 786-0, 24 h
786-0 [22] = test: cells; details: Homo sapiens, 786-0, 24 h; remark: listed apart in the source

SMILES: COC(=O)c1ccc(Nc2nc(-c3cccc([N+](=O)[O-])c3)cs2)cc1
IC50 [1]: > 25 µM

SMILES: CC(=O)OCOC(=O)c1ccc(Nc2nc(-c3ccc4ccccc4c3)cs2)cc1
inhibition of growth at 25 µM (786-0 [2]): 45%

SMILES: CC(=O)OCOC(=O)c1ccc(Nc2nc(-c3ccsc3)cs2)cc1
inhibition of growth at 25 µM (786-0 [2]): 48%

SMILES: CC(=O)OCOC(=O)c1ccc(Nc2nc(-c3cccc([N+](=O)[O-])c3)cs2)cc1
inhibition of growth at 25 µM (786-0 [2]): 42%

SMILES: O=C(O)c1ccc(Nc2nc(-c3cccc(Br)c3)cs2)cc1
GI50 (786-0 [3]): 25 µM
inhibition [4]: Active

SMILES: O=C(O)Cc1ccc(Nc2nc(-c3cccc([N+](=O)[O-])c3)cs2)cc1
IC50 [1]: > 50 µM

SMILES: CC(C)(C)c1csc(Nc2ccc(C(=O)O)cc2)n1
IC50 [1]: > 50 µM

SMILES: CS(=O)(=O)NC(=O)c1ccc(Nc2nc(-c3ccc4ccccc4c3)cs2)cc1
inhibition of growth at 25 µM (786-0 [2]): 23%

SMILES: Cc1ccc(S(=O)(=O)NC(=O)c2ccc(Nc3nc(-c4ccc5ccccc5c4)cs3)cc2)cc1
inhibition of growth at 25 µM (786-0 [2]): 87%

SMILES: O=C(O)c1ccc(Nc2nc(-c3ccc(O)cc3O)cs2)cc1
IC50 [1]: 7 µM

The next lines start with results.

inhibition [5]: 0%
inhibition [6]: 32%
inhibition [7]: 41%
inhibition (Homo sapiens): 53%
inhibition [8]: 60%
inhibition [9]: 62%
Activity [10]: 70%
inhibition [11]: 23%
GI50 (786-0 [3]): 5 µM
GI50 (NCI-H1299): 9 µM
GI50 (PC-3): 7 µM
GI50 (DU-145): 20 µM
Activity [14]: 60%
Activity [15]: 21%
inhibition [16]: 20 to 30%
inhibition [17]: 20 to 30%
inhibition [18]: 20 to 30%
inhibition [19]: 20 to 30%
inhibition [20]: 20 to 30%
EC50 (786-0 [21]): 4.6 µM
EC50 (786-0 [22]): 4.9 µM
SMILES: O=C(O)c1ccc(Nc2nc(-c3ccc4ccccc4c3)cs2)cc1O
inhibition of growth at 25 µM (786-0 [2]): 87%
GI50 at 24 h [12]: 27 µM
GI50 at 24 h [13]: 10 µM
GI50 (U138-MG): 13 µM

IC50 [1]: > 50 µM
SMILES: N#Cc1ccc(Nc2nc(-c3ccc4ccccc4c3)cs2)cc1

IC50 [1]: > 25 µM
SMILES: O=[N+]([O-])c1cccc(-c2csc(Nc3ccccc3)n2)c1

IC50 [1]: > 50 µM
SMILES: c1ccc(Nc2nc(-c3ccc4ccccc4c3)cs2)cc1
